According to ChEMBL document CHEMBL4312019, “Design, synthesis, and evaluation of compounds capable of reducing Pseudomonas aeruginosa virulence” (Eur J Med Chem, 2020):
Values after ≈ are worked out from the molar mass of the structure shown. Active and inactive are the calls of the source. The calls are words filed in the database; no cut-off is given here.

What was measured:
Rattus norvegicus [1] = species: Rattus norvegicus; assay: Displacement of [3H]-PK11195 from PBR in rat brain incubated for 90 mins by microbeta scintillation counting method; type: tissue-based
[2] = biological target: 5-hydroxytryptamine receptor 1D (Homo sapiens) (UniProt P28221); assay: Displacement of [3H]-5-CT from human recombinant 5HT1D receptor expressed in HEKT cells at 10 uM incubated for 90 mins by microbeta scintillation counting method; type: cell-based
How it was run: (§1)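 Primary radioligand binding screen run by the NIMH Psychoactive Drug Screening Program, with one test level of 10 μM. The read-out was inhibition of radioligand binding at each receptor.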

[3] = biological target: Kappa-type opioid receptor (Homo sapiens) (UniProt P41145); assay: Displacement of [3H]-U69593 from human recombinant KOR receptor expressed in stable HEK cells incubated for 90 mins by microbeta scintillation counting method; type: cell-based
[4] = biological target: Muscarinic acetylcholine receptor M2 (Homo sapiens) (UniProt P08172); assay: Displacement of [3H]-QNB/[3H]-NMS from human recombinant muscarinic acetylcholine M2 receptor expressed in stable CHO cells incubated for 90 mins by microbeta scintillation counting method; type: cell-based
[5] = biological target: GABA-A receptor; anion channel (Rattus norvegicus) (UniProt O09028+P15431+P18506+P18508+P19969+P20236+P23574+P23576+P28471+P28473+P30191+P62813+P63079+P63138+Q91ZM7+Q9ES14); assay: Displacement of [3H]-Muscimol from GABAA receptor in rat brain incubated for 90 mins by microbeta scintillation counting method; type: tissue-based
[6] = biological target: Muscarinic acetylcholine receptor M4 (Homo sapiens) (UniProt P08173); assay: Displacement of [3H]-QNB/[3H]-NMS from human recombinant muscarinic acetylcholine M4 receptor expressed in stable CHO cells incubated for 90 mins by microbeta scintillation counting method; type: cell-based
[7] = biological target: D(1A) dopamine receptor (Homo sapiens) (UniProt P21728); assay: Displacement of [3H]-SCH23390 from human recombinant dopamine D1 receptor expressed in HEKT cells incubated for 90 mins by microbeta scintillation counting method; type: cell-based
[8] = biological target: Beta-1 adrenergic receptor (Homo sapiens) (UniProt P08588); assay: Displacement of [125I]-pindolol from recombinant human beta1 adrenergic receptor expressed in CHO Flp-In cells incubated for 90 mins by microbeta scintillation counting method; type: cell-based
[9] = biological target: Alpha-1D adrenergic receptor (Homo sapiens) (UniProt P25100); assay: Displacement of [3H]-8-OH-DPAT from human recombinant alpha1D adrenergic receptor at 10 uM incubated for 90 mins by microbeta scintillation counting method; how it was run: as §1
[10] = biological target: Alpha-1A adrenergic receptor (Homo sapiens) (UniProt P35348); assay: Displacement of [3H]-prazosin from human recombinant alpha1A adrenergic receptor at 10 uM incubated for 90 mins by microbeta scintillation counting method; how it was run: as §1
[11] = biological target: Sigma non-opioid intracellular receptor 1 (Homo sapiens) (UniProt Q99720); assay: Displacement of [3H]-Pentazocine from human recombinant sigma1 receptor expressed in HEKT cells incubated for 90 mins by microbeta scintillation counting method; type: cell-based
[12] = biological target: Histamine H2 receptor (Homo sapiens) (UniProt P25021); assay: Displacement of [125I]-Iodoaminopotentidine from human recombinant histamine H2 receptor expressed in stable HEK cells incubated for 90 mins by microbeta scintillation counting method; type: cell-based
[13] = biological target: Histamine H3 receptor (Homo sapiens) (UniProt Q9Y5N1); assay: Displacement of [3H]-alpha-methylhistamine from human recombinant histamine H3 receptor expressed in Flp-In HEK cells incubated for 90 mins by microbeta scintillation counting method; type: cell-based
[14] = biological target: Muscarinic acetylcholine receptor M1 (Homo sapiens) (UniProt P11229); assay: Displacement of [3H]-QNB/[3H]-NMS from human recombinant muscarinic acetylcholine M1 receptor expressed in stable CHO cells incubated for 90 mins by microbeta scintillation counting method; type: cell-based
[15] = biological target: D(2) dopamine receptor (Homo sapiens) (UniProt P14416); assay: Displacement of [3H]-N-methylspiperone from human recombinant dopamine D2 receptor expressed in stable fibroblast cells incubated for 90 mins by microbeta scintillation counting method; type: cell-based
[16] = biological target: 5-hydroxytryptamine receptor 2B (Homo sapiens) (UniProt P41595); assay: Displacement of [3H]-LSD from human recombinant 5HT2B receptor expressed in stable HEK cells at 10 uM incubated for 90 mins by microbeta scintillation counting method; type: cell-based; how it was run: as §1
[17] = biological target: Beta-3 adrenergic receptor (Homo sapiens) (UniProt P13945); assay: Displacement of [3H]-CGP12177 from human recombinant adrenergic beta3 receptor expressed in Flp-In HEK cells incubated for 90 mins by microbeta scintillation counting method; type: cell-based
[18] = biological target: Histamine H1 receptor (Homo sapiens) (UniProt P35367); assay: Displacement of [3H]-Pyrilamine from human recombinant histamine H1 receptor expressed in stable HEK cells incubated for 90 mins by microbeta scintillation counting method; type: cell-based
Rattus norvegicus [19] = species: Rattus norvegicus; assay: Displacement of [3H]-Flunitrazepam from BZP receptor in rat brain at 10 uM incubated for 90 mins by microbeta scintillation counting method; type: tissue-based; how it was run: as §1
[20] = biological target: 5-hydroxytryptamine receptor 3A (Homo sapiens) (UniProt P46098); assay: Displacement of [3H]-GR65630 from human recombinant 5HT3 receptor expressed in HEKT cells at 10 uM incubated for 90 mins by microbeta scintillation counting method; type: cell-based; how it was run: as §1
[21] = biological target: Beta-2 adrenergic receptor (Homo sapiens) (UniProt P07550); assay: Displacement of [125I]-CGP12177 from recombinant human beta2 adrenergic receptor expressed in HEK Flp-In cells measured after 90 mins by microbeta scintillation counting method; type: cell-based
[22] = biological target: Mu-type opioid receptor (Homo sapiens) (UniProt P35372); assay: Displacement of [3H]-DAMGO from human recombinant MOR receptor expressed in stable HEK cells incubated for 90 mins by microbeta scintillation counting method; type: cell-based
[23] = biological target: Muscarinic acetylcholine receptor M3 (Homo sapiens) (UniProt P20309); assay: Displacement of [3H]-QNB/[3H]-NMS from human recombinant muscarinic acetylcholine M3 receptor expressed in stable CHO cells incubated for 90 mins by microbeta scintillation counting method; type: cell-based
[24] = biological target: 5-hydroxytryptamine receptor 2A (Homo sapiens) (UniProt P28223); assay: Displacement of [3H]-ketanserin from human recombinant 5HT2A receptor expressed in HEKT cells at 10 uM incubated for 90 mins by microbeta scintillation counting method; type: cell-based; how it was run: as §1
[25] = biological target: Muscarinic acetylcholine receptor M5 (Homo sapiens) (UniProt P08912); assay: Displacement of [3H]-QNB/[3H]-NMS from human recombinant muscarinic acetylcholine M5 receptor expressed in stable CHO cells incubated for 90 mins by microbeta scintillation counting method; type: cell-based
NIH3T3 = assay: Cytotoxicity against mouse NIH/3T3 cells measured after 48 hrs by MTT assay; type: cell-based; details: NIH3T3, 48 h
[26] = biological target: Sodium-dependent noradrenaline transporter (Homo sapiens) (UniProt P23975); assay: Displacement of [3H]-Nisoxetine from human recombinant NET receptor expressed in stable HEK cells incubated for 90 mins by microbeta scintillation counting method; type: cell-based
[27] = biological target: D(3) dopamine receptor (Homo sapiens) (UniProt P35462); assay: Displacement of [3H]-N-methylspiperone from human recombinant dopamine D3 receptor expressed in HEKT cells incubated for 90 mins by microbeta scintillation counting method; type: cell-based
[28] = biological target: 5-hydroxytryptamine receptor 1B (Homo sapiens) (UniProt P28222); assay: Displacement of [3H]-5-CT from human recombinant 5HT1B receptor expressed in stable HEK cells at 10 uM incubated for 90 mins by microbeta scintillation counting method; type: cell-based; how it was run: as §1
Chain of 5-hydroxytryptamine receptor 1B (Homo sapiens) (P28222 whole entry): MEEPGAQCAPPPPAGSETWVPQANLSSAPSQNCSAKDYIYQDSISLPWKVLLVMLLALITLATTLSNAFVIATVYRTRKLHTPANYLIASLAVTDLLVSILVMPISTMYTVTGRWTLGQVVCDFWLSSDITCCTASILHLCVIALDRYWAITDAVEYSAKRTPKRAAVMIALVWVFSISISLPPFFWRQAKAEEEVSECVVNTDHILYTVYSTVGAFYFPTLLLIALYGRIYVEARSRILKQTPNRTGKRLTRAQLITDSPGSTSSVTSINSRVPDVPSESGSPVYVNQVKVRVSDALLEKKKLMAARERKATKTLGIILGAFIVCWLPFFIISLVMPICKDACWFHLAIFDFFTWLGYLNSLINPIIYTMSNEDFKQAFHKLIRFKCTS

Chain of Alpha-1D adrenergic receptor (Homo sapiens) (P25100 whole entry): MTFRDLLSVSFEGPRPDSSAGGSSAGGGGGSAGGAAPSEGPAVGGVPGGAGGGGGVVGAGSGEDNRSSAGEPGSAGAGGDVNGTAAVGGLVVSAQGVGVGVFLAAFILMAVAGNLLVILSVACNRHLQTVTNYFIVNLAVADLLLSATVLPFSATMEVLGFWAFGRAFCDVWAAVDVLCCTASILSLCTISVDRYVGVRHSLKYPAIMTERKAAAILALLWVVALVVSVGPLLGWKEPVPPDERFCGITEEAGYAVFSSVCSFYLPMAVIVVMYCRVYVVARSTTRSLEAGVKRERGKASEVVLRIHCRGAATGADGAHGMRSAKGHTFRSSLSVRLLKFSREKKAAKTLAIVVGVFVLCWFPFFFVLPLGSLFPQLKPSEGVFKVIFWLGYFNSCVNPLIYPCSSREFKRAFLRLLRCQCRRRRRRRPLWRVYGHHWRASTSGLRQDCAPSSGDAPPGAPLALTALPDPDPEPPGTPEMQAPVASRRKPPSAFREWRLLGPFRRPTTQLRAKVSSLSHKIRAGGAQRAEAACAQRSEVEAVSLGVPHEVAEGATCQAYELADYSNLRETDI
Chain of Muscarinic acetylcholine receptor M1 (Homo sapiens) (P11229 whole entry): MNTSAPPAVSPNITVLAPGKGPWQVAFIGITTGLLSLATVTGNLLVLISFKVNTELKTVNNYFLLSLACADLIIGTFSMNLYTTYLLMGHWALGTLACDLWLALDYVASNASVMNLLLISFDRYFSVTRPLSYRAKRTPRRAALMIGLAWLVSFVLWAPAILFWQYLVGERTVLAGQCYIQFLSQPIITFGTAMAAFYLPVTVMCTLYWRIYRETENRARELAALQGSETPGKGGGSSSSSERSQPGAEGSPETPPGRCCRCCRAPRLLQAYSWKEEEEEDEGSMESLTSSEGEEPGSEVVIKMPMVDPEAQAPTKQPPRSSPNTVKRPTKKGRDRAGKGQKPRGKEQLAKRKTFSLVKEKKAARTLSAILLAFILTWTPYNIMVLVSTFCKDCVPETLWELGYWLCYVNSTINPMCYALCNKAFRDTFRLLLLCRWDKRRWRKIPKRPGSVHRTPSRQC
Chain of 5-hydroxytryptamine receptor 1D (Homo sapiens) (P28221 whole entry): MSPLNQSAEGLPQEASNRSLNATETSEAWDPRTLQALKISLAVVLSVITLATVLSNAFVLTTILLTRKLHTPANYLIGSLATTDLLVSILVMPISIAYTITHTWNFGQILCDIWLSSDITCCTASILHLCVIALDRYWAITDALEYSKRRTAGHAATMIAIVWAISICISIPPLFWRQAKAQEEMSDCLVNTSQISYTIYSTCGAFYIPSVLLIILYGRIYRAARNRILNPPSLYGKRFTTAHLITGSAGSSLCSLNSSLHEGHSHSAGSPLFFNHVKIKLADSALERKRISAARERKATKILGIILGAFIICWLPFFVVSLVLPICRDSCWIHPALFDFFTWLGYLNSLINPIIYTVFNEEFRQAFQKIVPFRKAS
Chain of Histamine H2 receptor (Homo sapiens) (P25021 whole entry): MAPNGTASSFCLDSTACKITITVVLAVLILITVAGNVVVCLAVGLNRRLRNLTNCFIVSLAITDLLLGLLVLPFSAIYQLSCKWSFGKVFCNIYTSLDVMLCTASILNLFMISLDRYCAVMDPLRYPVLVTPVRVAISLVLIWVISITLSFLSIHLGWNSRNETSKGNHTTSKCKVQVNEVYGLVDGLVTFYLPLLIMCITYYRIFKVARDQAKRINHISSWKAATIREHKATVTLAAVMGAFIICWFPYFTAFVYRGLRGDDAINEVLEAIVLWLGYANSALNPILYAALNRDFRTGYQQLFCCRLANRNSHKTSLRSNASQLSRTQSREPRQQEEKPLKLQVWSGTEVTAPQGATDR
Chain of 5-hydroxytryptamine receptor 2B (Homo sapiens) (P41595 whole entry): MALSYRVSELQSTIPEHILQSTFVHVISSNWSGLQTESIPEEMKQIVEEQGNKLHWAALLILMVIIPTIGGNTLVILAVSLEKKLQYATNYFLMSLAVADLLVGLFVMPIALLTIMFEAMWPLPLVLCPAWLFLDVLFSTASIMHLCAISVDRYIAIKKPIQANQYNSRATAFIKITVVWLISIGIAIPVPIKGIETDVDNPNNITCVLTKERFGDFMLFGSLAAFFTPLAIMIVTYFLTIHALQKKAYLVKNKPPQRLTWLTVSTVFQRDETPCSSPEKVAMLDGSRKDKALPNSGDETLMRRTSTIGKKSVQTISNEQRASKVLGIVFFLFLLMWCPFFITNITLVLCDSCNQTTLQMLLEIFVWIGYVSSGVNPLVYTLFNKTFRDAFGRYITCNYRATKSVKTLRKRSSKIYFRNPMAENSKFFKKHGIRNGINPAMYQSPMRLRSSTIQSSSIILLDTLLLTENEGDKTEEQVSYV
Chain of D(3) dopamine receptor (Homo sapiens) (P35462 whole entry): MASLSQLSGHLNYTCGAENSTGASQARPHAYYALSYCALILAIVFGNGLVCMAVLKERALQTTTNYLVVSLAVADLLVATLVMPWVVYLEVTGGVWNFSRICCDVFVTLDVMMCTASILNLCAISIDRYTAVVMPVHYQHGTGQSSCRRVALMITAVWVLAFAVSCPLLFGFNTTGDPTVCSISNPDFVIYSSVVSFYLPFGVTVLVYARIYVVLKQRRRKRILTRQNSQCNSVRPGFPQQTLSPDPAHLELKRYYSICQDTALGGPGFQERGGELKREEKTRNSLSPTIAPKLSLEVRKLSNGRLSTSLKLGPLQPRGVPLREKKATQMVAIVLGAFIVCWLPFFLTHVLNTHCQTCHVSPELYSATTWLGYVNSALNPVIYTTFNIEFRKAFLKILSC
Chain of Muscarinic acetylcholine receptor M4 (Homo sapiens) (P08173 whole entry): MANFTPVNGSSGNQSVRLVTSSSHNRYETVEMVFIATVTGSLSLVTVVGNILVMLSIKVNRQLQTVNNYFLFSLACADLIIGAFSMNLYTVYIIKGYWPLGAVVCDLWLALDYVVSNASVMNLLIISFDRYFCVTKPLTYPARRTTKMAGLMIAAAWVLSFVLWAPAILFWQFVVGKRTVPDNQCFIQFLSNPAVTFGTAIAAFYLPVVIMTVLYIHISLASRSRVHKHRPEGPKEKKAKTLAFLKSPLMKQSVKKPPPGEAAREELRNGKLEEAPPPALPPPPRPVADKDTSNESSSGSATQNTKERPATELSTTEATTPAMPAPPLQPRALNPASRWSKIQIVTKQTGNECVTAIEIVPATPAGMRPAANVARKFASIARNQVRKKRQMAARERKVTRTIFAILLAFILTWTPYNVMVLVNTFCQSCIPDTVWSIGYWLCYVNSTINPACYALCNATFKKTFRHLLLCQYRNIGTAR
Chain of Kappa-type opioid receptor (Homo sapiens) (P41145 whole entry): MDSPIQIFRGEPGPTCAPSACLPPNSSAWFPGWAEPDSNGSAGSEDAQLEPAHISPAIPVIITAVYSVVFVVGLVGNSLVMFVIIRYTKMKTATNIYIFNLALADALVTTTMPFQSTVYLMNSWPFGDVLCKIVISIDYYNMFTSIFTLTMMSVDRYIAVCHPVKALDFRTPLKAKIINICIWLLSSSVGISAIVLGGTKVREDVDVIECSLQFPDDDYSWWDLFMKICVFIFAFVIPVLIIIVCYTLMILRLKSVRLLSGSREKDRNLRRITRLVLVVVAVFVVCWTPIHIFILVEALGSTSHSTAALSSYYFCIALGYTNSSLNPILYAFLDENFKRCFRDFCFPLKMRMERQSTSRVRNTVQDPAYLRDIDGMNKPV
Chain of Alpha-1A adrenergic receptor (Homo sapiens) (P35348 whole entry): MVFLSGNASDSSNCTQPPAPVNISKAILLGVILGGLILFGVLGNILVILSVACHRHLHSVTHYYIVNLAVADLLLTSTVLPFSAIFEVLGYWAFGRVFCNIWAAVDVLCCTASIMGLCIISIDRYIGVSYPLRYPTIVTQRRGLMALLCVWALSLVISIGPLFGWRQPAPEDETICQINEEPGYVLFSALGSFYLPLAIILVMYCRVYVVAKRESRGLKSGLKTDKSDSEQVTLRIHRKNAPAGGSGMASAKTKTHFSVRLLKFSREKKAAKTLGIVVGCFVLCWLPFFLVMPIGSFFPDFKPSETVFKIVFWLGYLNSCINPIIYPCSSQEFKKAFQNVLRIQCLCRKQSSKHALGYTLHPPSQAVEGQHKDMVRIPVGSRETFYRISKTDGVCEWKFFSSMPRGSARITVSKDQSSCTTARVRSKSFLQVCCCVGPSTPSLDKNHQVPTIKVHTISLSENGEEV
Chain of 5-hydroxytryptamine receptor 2A (Homo sapiens) (P28223 whole entry): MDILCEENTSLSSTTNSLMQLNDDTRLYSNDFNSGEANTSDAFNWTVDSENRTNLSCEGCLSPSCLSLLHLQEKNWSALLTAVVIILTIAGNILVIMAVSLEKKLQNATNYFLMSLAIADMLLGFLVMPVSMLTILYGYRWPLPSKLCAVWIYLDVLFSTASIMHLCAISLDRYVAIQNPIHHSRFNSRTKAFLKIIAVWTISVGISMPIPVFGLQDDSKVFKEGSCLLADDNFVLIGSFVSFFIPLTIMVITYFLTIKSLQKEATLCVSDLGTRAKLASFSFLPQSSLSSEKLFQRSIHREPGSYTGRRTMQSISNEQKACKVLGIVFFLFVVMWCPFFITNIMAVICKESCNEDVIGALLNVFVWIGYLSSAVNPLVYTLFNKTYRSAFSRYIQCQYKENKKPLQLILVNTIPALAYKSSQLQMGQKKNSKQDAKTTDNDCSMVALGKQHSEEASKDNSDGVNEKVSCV

Cn1c2cccc(=O)c-2nc2ccccc21 [PYOCYANIN]
inhibition (Rattus norvegicus [1]): inactive
inhibition [2]: inactive
inhibition [3]: inactive
inhibition [4]: inactive
inhibition [5]: inactive
inhibition [6]: inactive
inhibition [7]: inactive
inhibition [8]: inactive
inhibition [9]: inactive
inhibition [10]: inactive
inhibition [11]: inactive
inhibition [12]: inactive
inhibition [13]: inactive
inhibition [14]: inactive
inhibition [15]: inactive
inhibition [16]: inactive
inhibition [17]: inactive
inhibition [18]: inactive
inhibition (Rattus norvegicus [19]): inactive
inhibition [20]: inactive
inhibition [21]: inactive
inhibition [22]: inactive
inhibition [23]: inactive
inhibition [24]: inactive
inhibition [25]: inactive
IC50 (NIH3T3): 3.54 µg/mL (≈ 16.8 µM)
inhibition [26]: inactive
inhibition [27]: inactive
inhibition [28]: inactive
